697 NFkB inh: lowers PMA/ionomycin-induced NF-kB signal in 697 B cells. hit rate 0.33% among 330,000. AID 435022. inhibition, % at 4 µM. 697 B-cell NF-kB luciferase reporter, 16 h; in the data active = inhibition above about 35%
GPR7 antagonist: antagonists of human GPR7 (neuropeptides B/W receptor 1). P48145. GPR7-expressing cells, fluorescence antagonist assay. inhibition, % at 4.4 µM. hit rate 1.1% among 290,000. AID 1861; in the data active = inhibition above about 16%, passing the limit was not always enough;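 note: cells stimulated with the agonist NPW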
Target sequence (P48145 whole entry, looked up): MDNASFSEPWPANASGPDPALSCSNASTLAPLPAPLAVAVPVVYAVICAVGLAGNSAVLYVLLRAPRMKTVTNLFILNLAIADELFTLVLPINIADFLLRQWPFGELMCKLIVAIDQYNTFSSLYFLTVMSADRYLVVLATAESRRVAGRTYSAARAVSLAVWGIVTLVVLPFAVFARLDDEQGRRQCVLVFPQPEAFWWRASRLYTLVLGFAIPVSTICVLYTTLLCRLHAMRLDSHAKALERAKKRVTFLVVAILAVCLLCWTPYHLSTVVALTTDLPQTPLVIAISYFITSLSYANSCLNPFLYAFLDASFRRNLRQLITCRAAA
Jurkat NFkB inh: inhibitors of the PMA/ionomycin-induced NF-kB reporter in Jurkat cells | AID 435003 | inhibition, % at 4 µM | hit rate 0.53% among 330,000 | PMA/ionomycin-induced NF-kB luciferase reporter, luminescence; in the data active = inhibition above about 50%
HSF1 activator: increases HSF-1 driven luciferase reporter signal; NIH3T3-HGL HSF-1 luciferase reporter, MG132, 8 h; 100% = twice DMSO control signal; activation, % at 9 µM; hit rate 1.7% among 300,000;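 active = mean replicate activation of at least 50% with a set share of replicates each reaching 50%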
T cruzi inh: blocks replication of Trypanosoma cruzi; T. cruzi beta-gal in NIH3T3, luminescence, 90 h; inhibition, % (concentration not given with the values); hit rate 1.4% among 300,000; AID 1885;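 active = mean inhibition across valid replicates above about 55%, limit read from the data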;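 note: signal also drops with host cell toxicity which is not excluded here; higher percent means less beta-gal luminescence so fewer parasites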
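System: Mouse NIH/3T3 fibroblasts infected with β-gal-expressing T. cruzi Tulahuen C4 | Quantity: NIH/3T3 cells, 5,000 per well | Reagent: 5000 reporter trypomastigotes per well | Dosing: Compound pinned at 50 nL/well, DMSO | Schedule: 3 h host attachment, then at least 90 h co-culture | Detection: GalScreen luminescence, 60 min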
HSF1 inh: HSF1 inhibition. NIH3T3-HGL HSE-luciferase, MG132-induced, luminescence 8 h; hits give low values. activity change, negative = inhibition, % at 7.5 µM (by protocol). hit rate 0.77% among 300,000. AID 2098;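 active = more than half of replicate wells show activity change below -50%, luminescence cut by over half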;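 note: luciferase reports HSF-1 transcriptional activity via heat shock element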
Each line names hits and unclear results; the compound was inactive in the other large screens. Compounds with a hit are over-represented: about 4.8% of the library has one in this group of screens.

Cc1cc(C(=O)COC(=O)Cc2n[nH]c(=O)c3ccccc23)c(C)n1-c1ccc2c(c1)OCCO2	T cruzi inh 69, HSF1 inh -57
Clc1ccc(SCc2csc(N3CCOCC3)n2)cc1	HSF1 activator 71.8
Cc1ccc2c(COC(=O)c3ccc(C)c(C)c3)cc(=O)oc2c1	none
O=C(N=Nc1c(O)[nH]c2ccccc12)c1cccs1	HSF1 activator 76.4
COc1ccc(OC)c(C2C(C(=O)c3ccccc3)=C(C)Nc3nc4ccccc4n32)c1 (stereo not drawn)	T cruzi inh 69
CC1CN(S(=O)(=O)c2ccc(C(=O)Nc3ccccc3F)cc2)CC(C)O1 (stereo not drawn)	none (no result: GPR7 antagonist, HSF1 activator, T cruzi inh, HSF1 inh)
O=C1CC(NNc2ccccc2)C(=O)N1c1ccccc1 (stereo not drawn)	HSF1 activator 63.0
C[C@]12CC[C@@H]3c4ccc(O[C@@H]5O[C@H](C(=O)O)[C@@H](O)[C@H](O)[C@H]5O)cc4CC[C@H]3[C@@H]1C[C@@H](O)[C@@H]2O	HSF1 inh -54 (no result: GPR7 antagonist)
COc1ccc(/C=C2\OC(=O)c3c(OC)cccc32)cc1OC	HSF1 activator 75.9
CC(=O)N(CCC(c1ccccc1)c1ccco1)Cc1cccs1 (stereo not drawn)	none
Cc1ccc2c(CC(=O)OCc3cc(=O)n4c(n3)sc3ccccc34)coc2c1	none
CC1(C)C([N+](=O)[O-])C(c2ccc(Cl)cc2)NC(c2ccc(Cl)cc2)C1[N+](=O)[O-] (stereo not drawn)	T cruzi inh 57.6
COc1ccc(/C(C#N)=C/c2ccccn2)cc1	HSF1 activator 67.6
COc1cccc(/C=C2\Oc3cc(OCC(=O)N4CCC[C@H]4C(=O)O)ccc3C2=O)c1	none
CCCCCn1c(=O)[nH]c2cc(C(=O)NCCCN(C)Cc3ccccc3)ccc2c1=O	T cruzi inh 58
Cn1c(=O)c2c(ncn2CC(=O)OCC(=O)Nc2ccccc2)n(C)c1=O	none
COc1ccc(S(=O)(=O)N2CCN(CC(=O)Nc3ccc(F)c(F)c3)CC2)cc1	GPR7 antagonist 30
CCN1CCN(CCNC(=O)CCCCCn2c(=O)[nH]c3cc(C(=O)OC)ccc3c2=O)CC1	HSF1 inh -54
Cc1ccc(S(=O)(=O)C2(C(=O)N3CCN(c4ccccc4F)CC3)CC2)cc1	none
CCCc1cc(=O)oc2c3c(cc(OCC(=O)N[C@@H](C)C(=O)O)c12)OC(C)(C)CC3	HSF1 activator 67
COC(=O)c1cc(=O)n(Cc2cccs2)c(=Nc2ccc(F)cc2)s1	HSF1 activator 52.1
Cc1nn(-c2ccccc2)c(Cl)c1C(=O)NCCN(C)C	none
O=C(O)c1cc(-c2c[nH]c3ccccc23)nc2ccc3ccccc3c12	HSF1 inh -67.9
COc1ccc(CNC(=S)Nc2ccc(F)c(Cl)c2)cc1	HSF1 activator 73.4
CCc1nnc(NC(=O)c2cc(S(=O)(=O)N3CCOCC3)ccc2N2CCCCC2)s1	none (no result: 697 NFkB inh, Jurkat NFkB inh)
Cc1ccc(NC(=S)Nc2cccc3ccccc23)cc1	HSF1 inh -80
Cc1nnc(NC(=O)C2CCN(C(=O)c3ccco3)CC2)s1	none
CSc1ccccc1C(=O)Nc1ccc(C)cc1C	none
O=C(CN1C(=O)c2ccccc2S1(=O)=O)c1ccccc1F	HSF1 inh -52
Cc1ccc2nc(N(CCCN(C)C)C(=O)c3cc4ccccc4oc3=O)sc2c1	T cruzi inh 59.6
Clc1ccc(-c2nnc(CNC3CC3)o2)cc1	none
CC12CC(c3ccccc3O1)C(C(=O)NCc1ccccc1)C(=O)N2 (stereo not drawn)	HSF1 inh -70.8
COc1ccc(C(=O)c2cc([N+](=O)[O-])ccc2N2CCN(C)CC2)cc1	GPR7 antagonist 34.4
CCCN1Cc2cccc(C(=O)N3CCN(c4ccccc4)CC3)c2C1=O	none
COC(=O)c1cc(=O)n(-c2ccc(F)cc2)c(=Nc2ccc(F)cc2)s1	HSF1 activator 56.9
COC(=O)c1cc(C)nc2c1C(=O)C(=O)C=C2N1CCOCC1	T cruzi inh 67.4
Cc1nc(C)c(C(=O)N/N=C/c2cc(Br)ccc2O)s1	none
Cc1ccc2nc(-c3ccc(NC(=S)NC(=O)CC(C)C)cc3)sc2c1	none
CCN1CCN(Cc2ccc(NC(=O)c3ccc(C)c(NC(=O)c4cccc5[nH]ccc45)c3)cc2C(F)(F)F)CC1	HSF1 inh -55 (no result: GPR7 antagonist)
COc1ccc(-c2noc(CCN3C(=O)c4ccccc4C3=O)n2)cc1OC	HSF1 activator 87.5
COC(=O)CCC(=O)NNC(=O)c1cccc(Br)c1	HSF1 inh -67
Cc1c(C(=O)Nc2ccc3c(c2)CCC3)cccc1[N+](=O)[O-]	HSF1 activator 57.4
COc1ccc(-c2oc(=O)c3cc(OC)c(OC)cc3c2/C=C/c2ccc(OC(C)=O)cc2)cc1	none (no result: GPR7 antagonist, HSF1 activator, T cruzi inh, HSF1 inh)

Bioassay records deposited in PubChem BioAssay by several laboratories.
